Paper PMC2888972 (Molecular cancer therapeutics, 2009)
Like-named read-outs stand apart in the source and are kept apart here.

What was measured:
TA1535 = experiment: Bacterial mutation
WP2 uvrA = experiment: Bacterial mutation
TA98 = experiment: Bacterial mutation; conditions: positive control 1 µg/plate, −S9
TA100 = experiment: Bacterial mutation; conditions: positive control 0.5 µg/plate, −S9
Caki-1 cancer = experiment: Growth inhibition assay; format: cell-based, human; conditions: for efficacy (maximum growth inhibition observed): 1 to 12.5 µmol/L; for EC50: read-out: potency (EC50, concentration needed to induce half maximal efficacy)
Summary of the method: (§1)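 Stock is 0.01 mol/L in DMSO, kept at −20°C under subdued light. Cells get 1–12.5 µmol/L or equal-volume DMSO, in triplicate, for 48 h. Growth index is mean treated OD over mean control OD, plotted against concentration. Maximal inhibition comes by nonlinear regression from plots of 2–3 independent experiments.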

786-O cancer = experiment: Growth inhibition assay; format: cell-based, human; conditions: for efficacy (maximum growth inhibition observed): 48 h, 1 to 12.5 µmol/L; for EC50: read-out: potency (EC50, concentration needed to induce half maximal efficacy), 48 h
Summary of the method: as §1

HK-2 normal = experiment: Growth inhibition assay; format: cell-based, human; conditions: 48 h; for efficacy (maximum growth inhibition observed): 1 to 12.5 µmol/L; for EC50: read-out: potency (EC50, concentration needed to induce half maximal efficacy)
Summary of the method: as §1

RTC91696 normal = experiment: Growth inhibition assay; format: cell-based, human; conditions: RTC91696 normal, 48 h, single experiments; for efficacy (maximum growth inhibition observed): 1 to 12.5 µmol/L; for EC50: read-out: potency (EC50, concentration needed to induce half maximal efficacy)
[1] = positive control 0.5 µg/plate, −S9

Nc1ccc2cc3ccccc3cc2c1 [2AA, reference compound]
number of revertant colonies, Mean (TA1535; positive control 5 µg/plate, +S9): 324 | number of revertant colonies, Mean (WP2 uvrA; [1]): 594 | number of revertant colonies, Mean (WP2 uvrA; positive control 15 µg/plate, +S9): 145

O=[N+]([O-])c1ccc2c(c1)Cc1ccccc1-2 [2NF, reference compound]
number of revertant colonies, Mean (TA98): 108

[N-]=[N+]=[N-].[Na+] [NaAZ, reference compound]
number of revertant colonies, Mean (TA100): 511 | number of revertant colonies, Mean (TA1535; [1]): 304

CCOC(=O)c1ccc(NC(=O)Nc2ccc3c(c2)C(C)(C)CC(C)(C)S3)cc1 [SHetA4]
efficacy (maximum growth inhibition observed) (Caki-1 cancer; Caki-1 cancer, 48 h): 68.92% ± 6.94% | EC50 (Caki-1 cancer; Caki-1 cancer, 48 h): 5.07 ± 0.15 µM | efficacy (maximum growth inhibition observed) (786-O cancer): 45.04% ± 4.80% | EC50 (786-O cancer): 2.56 ± 0.34 µM | efficacy (maximum growth inhibition observed) (HK-2 normal; HK-2 normal): 26.35% ± 0.80% | EC50 (HK-2 normal; HK-2 normal): 5.19 ± 0.25 µM | efficacy (maximum growth inhibition observed) (RTC91696 normal): 39.67% ± 2.52% | EC50 (RTC91696 normal): 7.55 ± 0.51 µM

CC1(C)CC(C)(C)c2cc(NC(=O)Nc3ccc([N+](=O)[O-])cc3)ccc2S1 [SHetC2]
efficacy (maximum growth inhibition observed) (Caki-1 cancer; Caki-1 cancer, 48 h): 85.71% ± 4.53% | EC50 (Caki-1 cancer; Caki-1 cancer, 48 h): 4.91 ± 0.29 µM | efficacy (maximum growth inhibition observed) (786-O cancer): 78.53% ± 6.11% | EC50 (786-O cancer): 7.48 ± 0.34 µM | efficacy (maximum growth inhibition observed) (HK-2 normal; HK-2 normal): 52.67% ± 1.84% | EC50 (HK-2 normal; HK-2 normal): 4.47 ± 0.49 µM | efficacy (maximum growth inhibition observed) (RTC91696 normal): 52.31% ± 7.38% | EC50 (RTC91696 normal): 7.67 ± 0.49 µM

COC(=O)c1ccc(NC(=O)Nc2ccc3c(c2)C(C)(C)CC(C)(C)S3)cc1 [SHetD3]
efficacy (maximum growth inhibition observed) (Caki-1 cancer; Caki-1 cancer, 48 h): 56.99% ± 12.12% | EC50 (Caki-1 cancer; Caki-1 cancer, 48 h): 7.14 ± 0.22 µM | efficacy (maximum growth inhibition observed) (786-O cancer): 61.52% ± 1.44% | EC50 (786-O cancer): 7.15 ± 0.81 µM | efficacy (maximum growth inhibition observed) (HK-2 normal; HK-2 normal): 26.37% ± 0.22% | EC50 (HK-2 normal; HK-2 normal): 6.91 ± 0.66 µM | efficacy (maximum growth inhibition observed) (RTC91696 normal): 46.27% ± 0.95% | EC50 (RTC91696 normal): 9.42 ± 0.43 µM

COC(=O)c1ccc(NC(=S)Nc2ccc3c(c2)C(C)(C)CC(C)(C)S3)cc1 [SHetD4]
efficacy (maximum growth inhibition observed) (Caki-1 cancer; Caki-1 cancer, 48 h): 38.67% ± 1.50% | EC50 (Caki-1 cancer; Caki-1 cancer, 48 h): 7.56 ± 0.15 µM | efficacy (maximum growth inhibition observed) (786-O cancer): 44.55% ± 17.56% | EC50 (786-O cancer): 5.08 ± 0.71 µM | efficacy (maximum growth inhibition observed) (HK-2 normal; HK-2 normal): 43.67% ± 0.44% | EC50 (HK-2 normal; HK-2 normal): 7.42 ± 0.2 µM | efficacy (maximum growth inhibition observed) (RTC91696 normal): 37.74% ± 6.61% | EC50 (RTC91696 normal): 5.36 ± 0.6 µM

COC(=O)c1cccc(NC(=S)Nc2ccc3c(c2)C(C)(C)CC(C)(C)S3)c1 [SHetD5]
efficacy (maximum growth inhibition observed) (Caki-1 cancer; Caki-1 cancer, 48 h): 34.10% ± 1.20% | EC50 (Caki-1 cancer; Caki-1 cancer, 48 h): 7.22 ± 0.25 µM | efficacy (maximum growth inhibition observed) (786-O cancer): 41.80% ± 16.91% | EC50 (786-O cancer): 5.14 ± 0.7 µM | efficacy (maximum growth inhibition observed) (HK-2 normal; HK-2 normal): 47.97% ± 1.00% | EC50 (HK-2 normal; HK-2 normal): 4.96 ± 0.25 µM

CC1=C(/C=C/C(C)=C/C=C/C(C)=C/C(=O)O)C(C)(C)CCC1 [t-RA, trans-retinoic acid, reference compound]
efficacy (maximum growth inhibition observed) (Caki-1 cancer; Caki-1 cancer, 48 h): 6.46% ± 9.40% | EC50 (Caki-1 cancer; Homo sapiens, CAKI-1, 48 h): 4.64 ± 1.14 µM | efficacy (maximum growth inhibition observed) (786-O cancer): 0.00% ± 1.43% | efficacy (maximum growth inhibition observed) (HK-2 normal; HK-2 normal): 15.81% ± 0.47% | EC50 (HK-2 normal; Homo sapiens): 6.28 ± 2.19 µM
